Values after ≈ are worked out from the molar mass of the structure shown.
Key:
Bacillus subtilis [1] = assay: Antibacterial activity against Bacillus subtilis NCIM 2063 after 18 hrs by disc diffusion method; assay type: functional
Outline: (§1)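 Modified Kirby-Bauer disc diffusion. Plates inoculated with spore suspension (about 6 × 10⁴ spores mL^-1). Sterile 6 mm paper discs carried test samples at 10 mg mL^-1; ciprofloxacin disc as reference, DMF disc as negative control. Plates held 18 h at 37 °C. Inhibition zone diameters (mm) averaged over triplicate sets.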

Staphylococcus aureus [2] = assay: Antibacterial activity against Staphylococcus aureus NCIM 2079 after 18 hrs by disc diffusion method; assay type: functional; outline: as §1
Pseudomonas aeruginosa [3] = assay: Antibacterial activity against Pseudomonas aeruginosa NCIM 2034 after 18 hrs by disc diffusion method; assay type: functional; outline: as §1
Escherichia coli [4] = assay: Antibacterial activity against Escherichia coli NCIM 2065 after 18 hrs by disc diffusion method; assay type: functional; outline: as §1
Candida albicans [5] = assay: Antifungal activity against Candida albicans MUCC 29 after 48 hrs by disc diffusion method; assay type: functional
Outline: (§2)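 Agar well diffusion on plates inoculated with spore suspension in normal saline from cultures on Sabouraud's broth. Wells punched and loaded with test samples or griseofulvin at 10 mg mL^-1, with DMSO as negative control. Incubated 48 h at 37 °C.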

Microsporum audouinii [6] = assay: Antifungal activity against Microsporum audouinii MUCC 545 after 48 hrs by disc diffusion method; assay type: functional; outline: as §2
Trichophyton benhamiae [7] = assay: Antifungal activity against Trichophyton mentagrophytes MUCC 665 after 48 hrs by disc diffusion method; assay type: functional, Arthroderma benhamiae; outline: as §2
Aspergillus niger = assay: Antifungal activity against Aspergillus niger MUCC 177 after 48 hrs by disc diffusion method; assay type: functional; outline: as §2
Bacillus subtilis [8] = assay: Antibacterial activity against Bacillus subtilis NCIM 2063 after 18 hrs by tube dilution method; assay type: functional; conditions: NCIM 2063, 18 h
Outline: (§3)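 Tube dilution MIC. Stock diluted in sterile broth to seven concentrations from 200 to 3.1 […]. Each tube inoculated with one loopful of test bacterium and incubated 18 h at 37 °C. MIC read from presence or absence of growth.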

Staphylococcus aureus [9] = assay: Antibacterial activity against Staphylococcus aureus NCIM 2079 after 18 hrs by tube dilution method; assay type: functional; conditions: NCIM 2079, 18 h; outline: as §3
Pseudomonas aeruginosa [10] = assay: Antibacterial activity against Pseudomonas aeruginosa NCIM 2034 after 18 hrs by tube dilution method; assay type: functional; conditions: NCIM 2034, 18 h; outline: as §3
Escherichia coli [11] = assay: Antibacterial activity against Escherichia coli NCIM 2065 after 18 hrs by tube dilution method; assay type: functional; conditions: NCIM 2065, 18 h
Candida albicans [12] = assay: Antifungal activity against Candida albicans MUCC 29 after 48 hrs by tube dilution method; assay type: functional
Outline: (§4)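 Tube dilution MIC as for bacteria (seven concentrations, 200–3.1 […]), with DMSO in place of DMF. Tubes inoculated with fungal culture and incubated 48 h at 37 °C. MIC read from presence or absence of growth.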

Microsporum audouinii [13] = assay: Antifungal activity against Microsporum audouinii MUCC 545 after 48 hrs by tube dilution method; assay type: functional; outline: as §4
Trichophyton benhamiae [14] = assay: Antifungal activity against Trichophyton mentagrophytes MUCC 665 after 48 hrs by tube dilution method; assay type: functional, Arthroderma benhamiae; outline: as §4
Eudrilus [15] = assay: Anthelmintic activity against Eudrilus sp. assessed as mean paralyzing time; assay type: functional
Outline: (§5)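 Earthworms exposed to test suspensions at 2 mg mL^-1 (0.2% w/v), made by triturating compound with Tween 80 (0.5%) and distilled water, then mechanically stirred 30 min. Mebendazole suspension prepared alike as reference. Paralysis and death times recorded; death confirmed by no movement in 50 °C water. Means from triplicate sets.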

Eudrilus [16] = assay: Anthelmintic activity against Eudrilus sp. assessed as mean death time; assay type: functional
Outline: (§6)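 Earthworms exposed to test suspensions at 2 mg mL−1, prepared by triturating compound with Tween 80 (0.5%) and distilled water, stirring 30 min, then diluting to 0.2% w/v. Mebendazole suspension was made the same way. Death was confirmed by moving worms into 50 °C warm water and looking for movement. Mean death time (min) taken from triplicate sets.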

[17] = Anthelmintic activity against Megascoplex konkanensis ICARBC 211 assessed as mean paralyzing time; assay type: functional; outline: as §5
[18] = Anthelmintic activity against Megascoplex konkanensis ICARBC 211 assessed as mean death time; assay type: functional; outline: as §5
Pontoscolex corethrurus [19] = assay: Anthelmintic activity against Pontoscolex corethrurus ICARBC 408 assessed as mean paralyzing time; assay type: functional; outline: as §5
Pontoscolex corethrurus [20] = assay: Anthelmintic activity against Pontoscolex corethrurus ICARBC 408 assessed as mean death time; assay type: functional; outline: as §6

| Compound | inhibition zone (IZ) (Bacillus subtilis [1]) [mm] | inhibition zone (IZ) (Staphylococcus aureus [2]) [mm] | inhibition zone (IZ) (Pseudomonas aeruginosa [3]) [mm] | inhibition zone (IZ) (Escherichia coli [4]) [mm] | inhibition zone (IZ) (Candida albicans [5]) [mm] | inhibition zone (IZ) (Microsporum audouinii [6]) [mm] | inhibition zone (IZ) (Trichophyton benhamiae [7]) [mm] | inhibition zone (IZ) (Aspergillus niger) [mm] | MIC (Bacillus subtilis [8]) [µg/mL] | MIC (Staphylococcus aureus [9]) [µg/mL] | MIC (Pseudomonas aeruginosa [10]) [µg/mL] | MIC (Escherichia coli [11]) [µg/mL] | MIC (Candida albicans [12]) [µg/mL] | MIC (Microsporum audouinii [13]) [µg/mL] | MIC (Trichophyton benhamiae [14]) [µg/mL] | Time (Eudrilus [15]) [min] | Time (Eudrilus [16]) [min] | TIME [17] [h] | TIME [18] [h] | Time (Pontoscolex corethrurus [19]) [min] | other results |
| --- | --- | --- | --- | --- | --- | --- | --- | --- | --- | --- | --- | --- | --- | --- | --- | --- | --- | --- | --- | --- | --- |
| COC(=O)[C@H](Cc1c[nH]c2ccccc12)NC(=O)c1cc(I)c(-c2nc3cc(C)c(C)cc3[nH]2)c(I)c1 | 16 | 12 | 25 | 19 | 18 | 9 | 12 | 19 | 6 (≈ 8.35 µM) | 12.5 (≈ 17.4 µM) | 6 (≈ 8.35 µM) | 12.5 (≈ 17.4 µM) | 6 (≈ 8.35 µM) | 12.5 (≈ 17.4 µM) | 6 (≈ 8.35 µM) | 13.5 | 24.02 | 0.217 | 0.371 | 17.1 | Time (Pontoscolex corethrurus [20]): 29.29 min |
| COC(=O)[C@@H]1CCCN1C(=O)[C@H](Cc1cnc[nH]1)NC(=O)c1cc(I)c(-c2nc3cc(C)c(C)cc3[nH]2)c(I)c1 | 14 | 11 | 24 | 17 | 16 | 9 | 12 | 13 | 6 (≈ 7.83 µM) | 12.5 (≈ 16.3 µM) | 6 (≈ 7.83 µM) | 12.5 (≈ 16.3 µM) | 6 (≈ 7.83 µM) | 25 (≈ 32.6 µM) | 6 (≈ 7.83 µM) | 13.48 | 23.98 | 0.229 | 0.379 | 17.52 | Time (Pontoscolex corethrurus [20]): 29.58 min |
| COC(=O)[C@H](CCCNC(=N)N[N+](=O)[O-])NC(=O)c1cc(-c2nc3ccc([N+](=O)[O-])cc3[nH]2)ccc1O | 13 | 10 | 19 | 15 | 15 | 13 | 15 | 18 | 6 (≈ 11.7 µM) | 25 (≈ 48.6 µM) | 6 (≈ 11.7 µM) | 12.5 (≈ 24.3 µM) | 12.5 (≈ 24.3 µM) | 6 (≈ 11.7 µM) | 6 (≈ 11.7 µM) | 17.98 | 28.27 | 0.27 | 0.426 | 20.65 | Time (Pontoscolex corethrurus [20]): 32.22 min |
| CC[C@H](C)[C@H](NC(=O)[C@H](CC(C)C)NC(=O)c1cc(-c2nc3cc(C)c(C)cc3[nH]2)ccc1O)C(=O)OC | 15 | 10 | 20 | 16 | 19 | 12 | 13 | 19 | 6 (≈ 11.5 µM) | 12.5 (≈ 23.9 µM) | 6 (≈ 11.5 µM) | 12.5 (≈ 23.9 µM) | 6 (≈ 11.5 µM) | 6 (≈ 11.5 µM) | 6 (≈ 11.5 µM) | 25.69 | 36.12 | 0.425 | 0.569 | 29.83 | Time (Pontoscolex corethrurus [20]): 41.53 min |
| Cc1cc2nc(-c3c(I)cc(C(=O)N[C@@H](Cc4ccccc4)C(=O)N[C@H](C(=O)N4CCC[C@H]4C(=O)O)C(C)C)cc3I)[nH]c2cc1C | 17 | 13 | 24 | 18 | 17 | 11 | 13 | 15 | 6 (≈ 6.96 µM) | 25 (≈ 29 µM) | 12.5 (≈ 14.5 µM) | 25 (≈ 29 µM) | 6 (≈ 6.96 µM) | 12.5 (≈ 14.5 µM) | 6 (≈ 6.96 µM) | 27.1 | 44.1 | 0.44 | 0.698 | 34.13 | Time (Pontoscolex corethrurus [20]): 50.13 min |
| COC(=O)[C@H](Cc1ccc(O)cc1)NC(=O)[C@H](Cc1cnc[nH]1)NC(=O)c1ccc(-c2nc3cc(C)c(C)cc3[nH]2)cc1 | 14 | 10 | 19 | 15 | 16 | 8 | 13 | 16 | 6 (≈ 10.3 µM) | 12.5 (≈ 21.5 µM) | 12.5 (≈ 21.5 µM) | 25 (≈ 43.1 µM) | 12.5 (≈ 21.5 µM) | 25 (≈ 43.1 µM) | 6 (≈ 10.3 µM) | 13.49 | 23.98 | 0.228 | 0.377 | 17.55 | Time (Pontoscolex corethrurus [20]): 29.18 min |
| COC(=O)[C@H](C)NC(=O)[C@@H]1CCCN1C(=O)c1cc(-c2nc3ccc([N+](=O)[O-])cc3[nH]2)ccc1O | 13 | 9 | 28 | 18 | 22 | 12 | 17 | 16 | 12.5 (≈ 26 µM) | 25 (≈ 51.9 µM) | 6 (≈ 12.5 µM) | 12.5 (≈ 26 µM) | 6 (≈ 12.5 µM) | 6 (≈ 12.5 µM) | 6 (≈ 12.5 µM) | 27.23 | 35.82 | 0.438 | 0.587 | 31.98 | Time (Pontoscolex corethrurus [20]): 43.76 min |
| Cc1cc2nc(-c3ccc(C(=O)N[C@@H](CC(C)C)C(=O)NCC(=O)O)cc3)[nH]c2cc1C | 13 | 10 | 23 | 17 | 19 | 11 | 14 | 17 | 6 (≈ 13.7 µM) | 12.5 (≈ 28.6 µM) | 6 (≈ 13.7 µM) | 12.5 (≈ 28.6 µM) | 6 (≈ 13.7 µM) | 25 (≈ 57.3 µM) | 6 (≈ 13.7 µM) | 32.8 | 40.24 | 0.438 | 0.671 | 36.61 | Time (Pontoscolex corethrurus [20]): 48.39 min |
| COC(=O)[C@@H]1CCCN1C(=O)[C@@H](NC(=O)[C@H](Cc1ccccc1)NC(=O)c1cc(I)c(-c2nc3cc(C)c(C)cc3[nH]2)c(I)c1)C(C)C | 16 | 12 | 22 | 16 | 16 | 10 | 12 | 14 | 6 (≈ 6.85 µM) | 25 (≈ 28.6 µM) | 12.5 (≈ 14.3 µM) | 25 (≈ 28.6 µM) | 6 (≈ 6.85 µM) | 12.5 (≈ 14.3 µM) | 6 (≈ 6.85 µM) | 29.24 | 45.34 | 0.454 | 0.672 | 33.64 | Time (Pontoscolex corethrurus [20]): 50.22 min |
| COC(=O)[C@H](Cc1ccccc1)NC(=O)[C@@H]1CCCN1C(=O)[C@@H]1CCCN1C(=O)c1ccc(-c2nc3cc(C)c(C)cc3[nH]2)cc1 | 13 | 8 | 20 | 16 | 16 | 9 | 13 | 14 | 12.5 (≈ 20.1 µM) | 25 (≈ 40.2 µM) | 6 (≈ 9.65 µM) | 25 (≈ 40.2 µM) | 6 (≈ 9.65 µM) | 25 (≈ 40.2 µM) | 6 (≈ 9.65 µM) | 32.82 | 53.34 | 0.613 | 1.04 | 49.35 | Time (Pontoscolex corethrurus [20]): 72.24 min |
